Publication PMC3145007 (Journal of the American Chemical Society, 2011)
Entries after “also recorded” stand apart in the source; their conditions may differ.

What was measured:
[1] = target: T1, PREPL (Mus musculus, UniProt Q8C167); test: gel-based ABPP IC50 determination with recombinant PREPL and FP-Rh; type: biochemical
[2] = target: PEP (Mus musculus, UniProt Q9QUR6); test: PEP selectivity assay; type: biochemical; settings: 20 μM inhibitor; >20% reduction in PEP activity = cross-reactive
[3] = target: T1, PREPL; test: in situ ABPP assay in PREPL-transfected Neuro2A cells; type: cell-based; settings: 50 μM inhibitor in media
How it was run: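 Neuro2A cells plated at 1.5 × 10^6 per well and transfected next day with mouse PREPL plasmid by lipofection. Two days later, medium replaced with medium containing test compound for 1.5 h. Cell-permeable FP-alkyne then added (10 μM final) for 1 h. Cells PBS-washed, scraped, lysed by 7 freeze-thaw cycles and spun at 20,000 x g. Lysate at 4 mg/ml clicked with rhodamine-azide/TCEP/ligand/CuSO4 for 1 h, then resolved by SDS-PAGE.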

[4] = in vivo distribution of PREPL inhibitor to brain by LC-MS/MS; settings: mouse, 1 mg/kg intraperitoneal, 30 minutes, brain extract, MRM
[5] = target: T1, PREPL; test: MUGB; type: biochemical
[6] = target: T1, PREPL; test: competitive gel-based ABPP in PREPL-spiked mouse brain proteome; type: biochemical; settings: 50 μM inhibitor, brain proteome 1 mg/mL spiked with 40 nM PREPL, FP-Rh
How it was run: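 Brain proteome diluted to 1 mg/mL in PBS pH 7.4 and spiked with recombinant His-tagged mouse PREPL (E. coli-expressed, Ni-IMAC purified), with Pluronic at 0.01% final. Test compound or DMSO preincubated 30 min at room temperature. FP-Rh at 0.5 μM final for 15 min, then SDS-loading-buffer quench. Samples run on 10% SDS-PAGE, scanned in-gel for fluorescence, and PREPL bands quantified for labeling extent.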

T1 sequence (Q8C167 88-725): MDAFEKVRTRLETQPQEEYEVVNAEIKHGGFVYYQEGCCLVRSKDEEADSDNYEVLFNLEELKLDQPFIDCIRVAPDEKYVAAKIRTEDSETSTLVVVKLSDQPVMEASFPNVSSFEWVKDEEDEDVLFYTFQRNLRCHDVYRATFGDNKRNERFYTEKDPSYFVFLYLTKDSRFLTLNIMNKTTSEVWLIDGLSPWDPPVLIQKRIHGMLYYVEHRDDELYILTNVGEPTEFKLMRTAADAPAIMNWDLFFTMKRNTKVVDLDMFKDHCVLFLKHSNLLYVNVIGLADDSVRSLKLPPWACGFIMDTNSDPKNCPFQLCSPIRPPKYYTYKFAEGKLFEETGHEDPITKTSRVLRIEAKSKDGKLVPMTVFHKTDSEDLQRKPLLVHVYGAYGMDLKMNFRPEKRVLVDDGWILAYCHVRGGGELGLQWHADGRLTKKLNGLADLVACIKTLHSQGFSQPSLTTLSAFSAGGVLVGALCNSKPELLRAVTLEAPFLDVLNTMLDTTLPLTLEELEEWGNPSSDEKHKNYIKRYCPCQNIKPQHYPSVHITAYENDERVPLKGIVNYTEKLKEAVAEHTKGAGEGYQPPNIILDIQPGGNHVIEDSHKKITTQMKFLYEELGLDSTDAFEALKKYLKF
PEP, sequence (Q9QUR6 whole entry): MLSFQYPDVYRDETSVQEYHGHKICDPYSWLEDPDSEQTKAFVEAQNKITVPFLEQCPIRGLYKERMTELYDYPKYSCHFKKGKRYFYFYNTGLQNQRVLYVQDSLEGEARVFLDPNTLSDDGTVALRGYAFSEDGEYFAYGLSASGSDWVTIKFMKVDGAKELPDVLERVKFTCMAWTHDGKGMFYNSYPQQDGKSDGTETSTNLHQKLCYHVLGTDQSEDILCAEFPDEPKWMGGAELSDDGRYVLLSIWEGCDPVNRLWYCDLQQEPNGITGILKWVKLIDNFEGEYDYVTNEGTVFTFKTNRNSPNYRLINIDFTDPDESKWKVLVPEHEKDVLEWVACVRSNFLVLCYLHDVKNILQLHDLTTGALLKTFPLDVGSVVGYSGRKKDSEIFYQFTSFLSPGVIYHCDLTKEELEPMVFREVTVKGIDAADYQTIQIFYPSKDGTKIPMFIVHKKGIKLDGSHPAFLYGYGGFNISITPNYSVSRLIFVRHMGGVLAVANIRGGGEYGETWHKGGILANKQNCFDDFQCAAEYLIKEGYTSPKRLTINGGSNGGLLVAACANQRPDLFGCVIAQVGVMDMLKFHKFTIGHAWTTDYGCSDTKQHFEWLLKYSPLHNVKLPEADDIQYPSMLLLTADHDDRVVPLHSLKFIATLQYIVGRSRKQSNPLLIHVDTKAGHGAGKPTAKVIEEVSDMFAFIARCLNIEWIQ

CC(C)Cc1[nH]c(=O)c(C#N)c2c1CCC2 [compound 8, 1-isobutyl-3-oxo-3,5,6,7-tetrahydro-2H-cyclopenta[c]pyridine-4-carbonitrile]
IC50 [1]: 3 to 12 µM
crossreactivity against PEP [2]: non-crossreactive
inhibition of PREPL in cells (in situ) [3]: able to cross the cell membrane and inhibit PREPL intracellularly; also recorded: lighter band on the gel
presence in brain / crossing of blood-brain barrier [4]: strong signal; also recorded: able to cross the blood-brain barrier
inhibition of MUGB breakdown by PREPL [5]: inhibited breakdown of MUGB by PREPL
inhibition of PREPL in complex (brain) proteome [6]: able to inhibit PREPL in a complex proteome; also recorded: most potent carbonitrile inhibitor in the brain proteome ABPP assay; also recorded: selectively inhibit PREPL in brain proteomes
